In ChEMBL document CHEMBL4513216, “Probing the Open Global Health Chemical Diversity Library for Multistage-Active Starting Points for Next-Generation Antimalarials” (ACS Infect Dis, 2020):

Assay: Toxicity liver stage against HepG2, at 10uM
Assay type: cell-based
Set-up: test concentration 10 uM, cell line HepG2-A16-CD81EGFP
Settings: human, HepG2-A16-CD81EGFP cells; read-out: INHIBITION
Procedure, shortened: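 Uninfected HepG2-A16-CD81EGFP cells, 3 × 10^3 per well, 1536-well, plated on prespotted compound at 10 μM final, parasite-free screening media added to match infected plates; puromycin 10 μM positive, DMSO 0.5% negative; run in parallel with 48 h PbLuc assay at 37 °C, 5% CO2; viability by CellTiter-Glo luminescence, normalized to controls.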

Structure (SMILES) | cytotoxicity at 10 µM [%]
Cc1ccccc1C(C(=O)NCCN1CCC(CO)CC1)N(C)C (stereo not given) | -4.5
COCc1cc(CN(C)C(C(=O)O)c2cc(C)c(OC)c(C)c2)n[nH]1 (stereo not given) | 1.07
CC(C)Cc1nc(CO)n(-c2ccc3c(c2)OCCO3)n1 | -1.86
CCC[C@@H]1CN(Cc2ccc3c(c2)OCCO3)C[C@H]1C(=O)O | 0.324
CCC[C@H]1CN(S(C)(=O)=O)C[C@@H]1NC(=O)CCOCC | 0.224
CN(C)C(C(=O)N1CC(c2ccccn2)C1)c1ccc2c(c1)OCO2 (stereo not given) | 10.6
COC(=O)[C@]12CNC[C@H]1CN(Cc1nc(C)c[nH]1)C2 | 6.01
CCc1cc(N(C)Cc2nonc2C)nc(N2CCOCC2)n1 | -8.07
O=C(c1cn(CC(=O)N2CCCCCC2)c2ccccc12)C1CC1 | 13.6
Cc1ccc2oc(=O)n(CCC(=O)N3CCN(C)C(=O)C3)c2c1 | -15.6
CCCc1nc(C)cc(N2Cc3cnn(CCO)c3C2)n1 | -129
O=C(c1cccc(CO)n1)N1CCCC1c1nc2cc(F)ccc2[nH]1 (stereo not given) | -1.26
CC(c1ccc(C(=O)NCCc2nc(N)cc(O)n2)o1)N1CCCCC1 (stereo not given) | -8.9
O=C1NC[C@@]2(C(=O)O)CN(Cc3cccc(Oc4ccccc4)c3)C[C@@H]12 | -5.65
COC1CCCN(c2nc(C)nc3c2CCN(Cc2ccco2)CC3)C1 (stereo not given) | 2.02
COc1ccc(N(c2ccc(C)cc2)c2ccc(C(=O)O)s2)cc1 | -3.75
Cc1nc(C2CCCN2CC(=O)Nc2c(C)n[nH]c2C)no1 (stereo not given) | 1.65
Cc1nnc(CN(C)C2CCCN(Cc3noc(C4CC4)n3)C2)o1 (stereo not given) | -2.51
Cn1ccnc1CN1CCCN(C(=O)c2ccc3ccccc3c2)CC1 | -8.66
CC(NC(=O)NCC1(c2ccc(Cl)cc2)CC1)c1nncn1C (stereo not given) | -3.25
Cc1noc(CN2CCCC(Cn3nc(C)nc3C)C2)n1 (stereo not given) | -5.04
Cc1ccc(NC2CCN(C(=O)Cc3ccc(C)s3)CC2)nn1 | -3.75
Cc1nc(C)n(CC2CCCN2c2ncnc3ccsc23)n1 (stereo not given) | 7.61
OCCn1nccc1C1CCN(CCCOc2ccc(F)cc2)CC1 | -4.3
CCOc1ncccc1NC(=O)N1CCc2ccccc2C1 | -8.62
CC(=O)N1CCC(CN2CCN(Cc3nccn3C)C(C)C2)CC1 (stereo not given) | -15.4
Cc1ccc(-c2nnc(CN3CCc4cnc(C)nc4C3)o2)cc1 | -6.95
CCc1ccc(CCC(=O)N2CCOCC2c2ncon2)cc1 (stereo not given) | -3.78

Structure (SMILES) | cytotoxicity at 10 µM [%]
Cc1cccc(-c2ccc(C(=O)NCC3CCOC3)c(=O)[nH]2)c1 (stereo not given) | -9.66
Cc1nn(C)c(N(C)C)c1CNCCNS(C)(=O)=O | -5.05
CCn1ccnc1CN1CCCN(C(=O)c2cccc(C#N)c2)CC1 | -12.2
COCC(c1cccc(C(F)(F)F)c1)N(C)C(=O)c1ccncc1 (stereo not given) | -14.6
Cc1noc(C)c1CC(=O)OCC(=O)N1CCc2sccc2C1 | -0.361
CCc1cc(C)c(C(=O)N2CCCC2CC(=O)c2cnn(C)c2)o1 (stereo not given) | 5.22
O=C(CCc1cccs1)N1CCC(N2CCNC2=O)CC1 | 5.37
c1cnnc(N2CCCC(NCc3ccc(-n4cccn4)cc3)C2)c1 (stereo not given) | 0.241
Cc1oc(-c2ccco2)nc1CC(=O)N1CCN(CC(C)(C)O)CC1 | 0.626
O=C(c1cc[nH]n1)N1CCC(Nc2cccnn2)CC1 | -0.529
CCN1CCCc2cc(-c3cncn3C(C)CN3CCOCC3)ccc21 (stereo not given) | 12.6
CN(C)CCN(C(=O)Cc1ccc2c(c1)OCCO2)C1CCN(C)CC1 | 2.16
O=C1CO[C@@H]2CN(CC3CCOC3)C[C@H]2N1Cc1cccc(F)c1 (stereo not given in full) | -73.5
Cc1ccc(C(=O)N2C[C@H]3CCCC(OCc4cccnc4)[C@H]3C2)cn1 (stereo not given in full) | 4.93
N#Cc1ccc(N2CCC3(CCC(=O)N3Cc3cccnc3)CC2)nc1 | -112
CN1CCN(Cc2cn3c(n2)CN(Cc2cccc(F)c2)CC3)CC1 | -125
CC(C)c1nn(C)c(Cl)c1CNCc1ccc2c(c1)OCO2 | -1.77
CN(C)CCN1C(=O)C2(CCN(CC3CC3)CC2)c2ccccc21 | -120
Cc1nc(CN2CCOCC3(CCN(c4ncccn4)CC3)C2)cs1 | 14.9
Cc1noc([C@H]2C[C@@H]3CCN(CC4CCOCC4)C[C@H]3O2)n1 | -103
c1ccc(O[C@@H]2CN(Cc3nccs3)[C@@H]3CCCO[C@@H]32)nc1 | -8.52
Cn1ccc(CN2CCCC23CCN(Cc2nccn2C)CC3)n1 | -109
O=C(NCC1CC2(CO1)CN(Cc1cccs1)C2)C1CCC1 (stereo not given) | -94.1
O=C(Cc1ccccn1)N1CCC2(CC1)CN(c1ncccn1)CCO2 | -74.3
O=C(COC[C@@]12CCC[C@@H]1CN(C1CCC1)C2)N1CCCC1 | -110
O=C(c1cccc(O)c1)N1CCC2(CCN2c2ncccn2)C1 (stereo not given) | -139
CCOc1cccc(C(=O)N2C[C@@H]3CC[C@H]2CN(C(=O)C2CCC2)C3)c1 | 5.73
